Values after ≈ are worked out from the molar mass of the structure shown.

The test system of the first assay is Bacillus subtilis. The assay can be described thus: Antibacterial activities against Bacillus subtilis ATCC 6633 after 16 to 24 hrs by twofold serial dilution method.
Conditions: not given
Type of assay: functional. The procedure, abridged: (§1)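 Agar twofold serial dilution; compounds from DMF stock. Inoculum about 10⁷ CFU/ml taken from log-phase broth culture. Plates in triplicate, incubated at 37 °C for 16–24 h. Azinomycin run under the same conditions as control drug. MIC = lowest concentration giving no visible growth.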
Turning to `CCOC(=O)C1(C(C)=O)C(c2ccc(N(C)C)cc2)N1c1ccc(/N=N/c2ccc(O)cc2)cc1` (stereo not drawn), the “-logMIC” value amounted to 4.212.
Regarding `CCOC(=O)C1(C(C)=O)C(c2ccc(N(C)C)cc2)N1c1ccc(/N=N/c2cccc([N+](=O)[O-])c2)cc1` (stereo not drawn), the “-logMIC” value stood at 4.658.
For the compound `CCOC(=O)C1(C(C)=O)C(c2ccc(N(C)C)cc2)N1c1ccc(/N=N/c2cccc(Cl)c2)cc1` (stereo not drawn), the “-logMIC” value is given as 4.46.
In the case of `CCOC(=O)C1(C(C)=O)C(c2ccc(N(C)C)cc2)N1c1ccc(/N=N/c2ccc(Cl)cc2)cc1` (stereo not drawn), the “-logMIC” value was found to be 4.39.
With `CCOC(=O)C1(C(C)=O)C(c2ccc(N(C)C)cc2)N1c1ccc(/N=N/c2cccc(C)c2)cc1` (stereo not drawn), the “-logMIC” value is on record as 4.442.
As to `CCOC(=O)C1(C(C)=O)C(c2ccc(N(C)C)cc2)N1c1ccc(/N=N/c2cccc(C(=O)O)c2)cc1` (stereo not drawn), the “-logMIC” value turned out to be 4.553.
As for `CCOC(=O)C1(C(C)=O)C(c2ccc(N(C)C)cc2)N1c1ccc(/N=N/c2ccc([N+](=O)[O-])cc2)cc1` (stereo not drawn), the “-logMIC” value came to 4.586.
With `CCOC(=O)C1(C(C)=O)C(c2ccc(N(C)C)cc2)N1c1ccc(/N=N/c2ccccc2)cc1` (stereo not drawn), the “-logMIC” value came out at 4.154.
For the compound `CCOC(=O)C1(C(C)=O)C(c2ccc(N(C)C)cc2)N1c1ccc(/N=N/c2cccc(O)c2)cc1` (stereo not drawn), the “-logMIC” value is 4.243.
With `CCOC(=O)C1(C(C)=O)C(c2ccc(N(C)C)cc2)N1c1ccc(/N=N/c2ccc(C(=O)O)cc2)cc1` (stereo not drawn), the “-logMIC” value is given as 4.495.
Same read-out and setting: next, `CCOC(=O)C1(C(C)=O)C(c2ccc(N(C)C)cc2)N1c1ccc(/N=N/c2cccc(OC)c2)cc1` (stereo not drawn): 4.607.

The assay is the same for the next values; noted with them: Bacillus subtilis, ATCC 6633.
By MIC is commonly meant the lowest concentration that inhibits growth of the organism. `CCOC(=O)C1(C(C)=O)C(c2ccc(N(C)C)cc2)N1c1ccc(/N=N/c2ccc(O)cc2)cc1` (stereo not drawn): inhibition of growth (MIC) required 0.0614 ng/mL (≈ 0.13 nM).
Regarding `CCOC(=O)C1(C(C)=O)C(c2ccc(N(C)C)cc2)N1c1ccc(/N=N/c2cccc([N+](=O)[O-])c2)cc1` (stereo not drawn), the MIC stood at 0.022 ng/mL (≈ 0.0438 nM).
`CCOC(=O)C1(C(C)=O)C(c2ccc(N(C)C)cc2)N1c1ccc(/N=N/c2cccc(Cl)c2)cc1` (stereo not drawn) displayed an MIC of 0.0347 ng/mL (≈ 0.0706 nM).
For `CCOC(=O)C1(C(C)=O)C(c2ccc(N(C)C)cc2)N1c1ccc(/N=N/c2ccc(Cl)cc2)cc1` (stereo not drawn), it took 0.0407 ng/mL (≈ 0.083 nM) to inhibit growth (MIC).
`CCOC(=O)C1(C(C)=O)C(c2ccc(N(C)C)cc2)N1c1ccc(/N=N/c2cccc(C)c2)cc1` (stereo not drawn) displayed a minimal inhibitory concentration (MIC) of 0.0361 ng/mL (≈ 0.0768 nM).
Regarding `CCOC(=O)C1(C(C)=O)C(c2ccc(N(C)C)cc2)N1c1ccc(/N=N/c2cccc(C(=O)O)c2)cc1` (stereo not drawn), the minimal inhibitory concentration (MIC) was 0.028 ng/mL (≈ 0.0559 nM).
Compound `CCOC(=O)C1(C(C)=O)C(c2ccc(N(C)C)cc2)N1c1ccc(/N=N/c2ccc([N+](=O)[O-])cc2)cc1` (stereo not drawn) had an MIC of 0.0259 ng/mL (≈ 0.0517 nM). This MIC and that of the compound before are within 1.5-fold of each other.
The same measure, in the same setting: next, `CCOC(=O)C1(C(C)=O)C(c2ccc(N(C)C)cc2)N1c1ccc(/N=N/c2ccccc2)cc1` (stereo not drawn): 0.0701 ng/mL (≈ 0.154 nM); `CCOC(=O)C1(C(C)=O)C(c2ccc(N(C)C)cc2)N1c1ccc(/N=N/c2cccc(O)c2)cc1` (stereo not drawn): 0.0571 ng/mL (≈ 0.121 nM); `CCOC(=O)C1(C(C)=O)C(c2ccc(N(C)C)cc2)N1c1ccc(/N=N/c2ccc(C(=O)O)cc2)cc1` (stereo not drawn): 0.032 ng/mL (≈ 0.0639 nM).
In the case of `CCOC(=O)C1(C(C)=O)C(c2ccc(N(C)C)cc2)N1c1ccc(/N=N/c2cccc(OC)c2)cc1` (stereo not drawn), it took 0.0247 ng/mL (≈ 0.0508 nM) to inhibit growth (MIC). This MIC and that of the compound before are within 1.5-fold of each other.

The subject of another assay is Staphylococcus aureus. The experiment in a line: Antibacterial activities against Staphylococcus aureus ATCC 2943 after 16 to 24 hrs by twofold serial dilution method. The assay is classed as functional.
Conditions: not given
The procedure, abridged:
as §1
On to `CCOC(=O)C1(C(C)=O)C(c2ccc(N(C)C)cc2)N1c1ccc(/N=N/c2ccc(O)cc2)cc1` (stereo not drawn), for which the “-logMIC” value turned out to be 4.13.
As for `CCOC(=O)C1(C(C)=O)C(c2ccc(N(C)C)cc2)N1c1ccc(/N=N/c2cccc([N+](=O)[O-])c2)cc1` (stereo not drawn), the “-logMIC” value turned out to be 4.469.
In the case of `CCOC(=O)C1(C(C)=O)C(c2ccc(N(C)C)cc2)N1c1ccc(/N=N/c2cccc(Cl)c2)cc1` (stereo not drawn), the “-logMIC” value was 4.329.
`CCOC(=O)C1(C(C)=O)C(c2ccc(N(C)C)cc2)N1c1ccc(/N=N/c2ccc(Cl)cc2)cc1` (stereo not drawn): the “-logMIC” value amounted to 4.276.
On to `CCOC(=O)C1(C(C)=O)C(c2ccc(N(C)C)cc2)N1c1ccc(/N=N/c2cccc(C)c2)cc1` (stereo not drawn), for which the “-logMIC” value amounted to 4.292.
On to `CCOC(=O)C1(C(C)=O)C(c2ccc(N(C)C)cc2)N1c1ccc(/N=N/c2cccc(C(=O)O)c2)cc1` (stereo not drawn), for which the “-logMIC” value was 4.398.
Regarding `CCOC(=O)C1(C(C)=O)C(c2ccc(N(C)C)cc2)N1c1ccc(/N=N/c2ccc([N+](=O)[O-])cc2)cc1` (stereo not drawn), the “-logMIC” value is reported as 4.445.
For the compound `CCOC(=O)C1(C(C)=O)C(c2ccc(N(C)C)cc2)N1c1ccc(/N=N/c2ccccc2)cc1` (stereo not drawn), the “-logMIC” value amounted to 4.079.
Consider `CCOC(=O)C1(C(C)=O)C(c2ccc(N(C)C)cc2)N1c1ccc(/N=N/c2cccc(O)c2)cc1` (stereo not drawn), for which the “-logMIC” value was determined as 4.155.
Consider `CCOC(=O)C1(C(C)=O)C(c2ccc(N(C)C)cc2)N1c1ccc(/N=N/c2ccc(C(=O)O)cc2)cc1` (stereo not drawn), for which the “-logMIC” value came to 4.357.
Consider `CCOC(=O)C1(C(C)=O)C(c2ccc(N(C)C)cc2)N1c1ccc(/N=N/c2cccc(OC)c2)cc1` (stereo not drawn), for which the “-logMIC” value is on record as 4.431.

The next assay has as its system Escherichia coli. The experiment in a line: Antibacterial activities against Escherichia coli ATCC 13067 after 16 to 24 hrs by twofold serial dilution method. The assay is classed as functional.
Conditions: not given
The gist of the method:
as §1
For `CCOC(=O)C1(C(C)=O)C(c2ccc(N(C)C)cc2)N1c1ccc(/N=N/c2ccc(O)cc2)cc1` (stereo not drawn), the “-logMIC” value is recorded as 4.094.
Still for that read-out and setting: then `CCOC(=O)C1(C(C)=O)C(c2ccc(N(C)C)cc2)N1c1ccc(/N=N/c2cccc([N+](=O)[O-])c2)cc1` (stereo not drawn), with 4.399; and `CCOC(=O)C1(C(C)=O)C(c2ccc(N(C)C)cc2)N1c1ccc(/N=N/c2cccc(Cl)c2)cc1` (stereo not drawn), with 4.276.
For `CCOC(=O)C1(C(C)=O)C(c2ccc(N(C)C)cc2)N1c1ccc(/N=N/c2ccc(Cl)cc2)cc1` (stereo not drawn), the “-logMIC” value is on record as 4.228.
With `CCOC(=O)C1(C(C)=O)C(c2ccc(N(C)C)cc2)N1c1ccc(/N=N/c2cccc(C)c2)cc1` (stereo not drawn), the “-logMIC” value worked out at 4.241.
As for `CCOC(=O)C1(C(C)=O)C(c2ccc(N(C)C)cc2)N1c1ccc(/N=N/c2cccc(C(=O)O)c2)cc1` (stereo not drawn), the “-logMIC” value is listed as 4.337.
As to `CCOC(=O)C1(C(C)=O)C(c2ccc(N(C)C)cc2)N1c1ccc(/N=N/c2ccc([N+](=O)[O-])cc2)cc1` (stereo not drawn), the “-logMIC” value came to 4.378.
With `CCOC(=O)C1(C(C)=O)C(c2ccc(N(C)C)cc2)N1c1ccc(/N=N/c2ccccc2)cc1` (stereo not drawn), the “-logMIC” value amounted to 4.046.
Same read-out and setting: then `CCOC(=O)C1(C(C)=O)C(c2ccc(N(C)C)cc2)N1c1ccc(/N=N/c2cccc(O)c2)cc1` (stereo not drawn), with 4.118; and `CCOC(=O)C1(C(C)=O)C(c2ccc(N(C)C)cc2)N1c1ccc(/N=N/c2ccc(C(=O)O)cc2)cc1` (stereo not drawn), with 4.301; and `CCOC(=O)C1(C(C)=O)C(c2ccc(N(C)C)cc2)N1c1ccc(/N=N/c2cccc(OC)c2)cc1` (stereo not drawn), with 4.364.

The test system of another assay is Brevundimonas diminuta. The assay can be described thus: Antibacterial activities against Pseudomonas diminuta MTCC 3361 after 16 to 24 hrs by twofold serial dilution method. The assay is classed as functional.
Conditions: not given
The gist of the method: as §1
As to `CCOC(=O)C1(C(C)=O)C(c2ccc(N(C)C)cc2)N1c1ccc(/N=N/c2ccc(C)cc2)cc1` (stereo not drawn), the “-logMIC” value is on record as 4.591.
Take `CCOC(=O)C1(C(C)=O)C(c2ccc(N(C)C)cc2)N1c1ccc(/N=N/c2ccc(O)cc2)cc1` (stereo not drawn): the “-logMIC” value was found to be 4.183.
`CCOC(=O)C1(C(C)=O)C(c2ccc(N(C)C)cc2)N1c1ccc(/N=N/c2cccc([N+](=O)[O-])c2)cc1` (stereo not drawn): the “-logMIC” value was found to be 4.586.
As for `CCOC(=O)C1(C(C)=O)C(c2ccc(N(C)C)cc2)N1c1ccc(/N=N/c2cccc(Cl)c2)cc1` (stereo not drawn), the “-logMIC” value turned out to be 4.412.
As to `CCOC(=O)C1(C(C)=O)C(c2ccc(N(C)C)cc2)N1c1ccc(/N=N/c2ccc(Cl)cc2)cc1` (stereo not drawn), the “-logMIC” value was 4.348.
Turning to `CCOC(=O)C1(C(C)=O)C(c2ccc(N(C)C)cc2)N1c1ccc(/N=N/c2cccc(C)c2)cc1` (stereo not drawn), the “-logMIC” value stood at 4.371.
On to `CCOC(=O)C1(C(C)=O)C(c2ccc(N(C)C)cc2)N1c1ccc(/N=N/c2cccc(C(=O)O)c2)cc1` (stereo not drawn), for which the “-logMIC” value is reported as 4.495.
On to `CCOC(=O)C1(C(C)=O)C(c2ccc(N(C)C)cc2)N1c1ccc(/N=N/c2ccc([N+](=O)[O-])cc2)cc1` (stereo not drawn), for which the “-logMIC” value is recorded as 4.524.
As to `CCOC(=O)C1(C(C)=O)C(c2ccc(N(C)C)cc2)N1c1ccc(/N=N/c2cccc(Br)c2)cc1` (stereo not drawn), the “-logMIC” value was determined as 4.378.
As for `CCOC(=O)C1(C(C)=O)C(c2ccc(N(C)C)cc2)N1c1ccc(/N=N/c2ccccc2OC)cc1` (stereo not drawn), the “-logMIC” value stood at 4.421.
For the compound `CCOC(=O)C1(C(C)=O)C(c2ccc(N(C)C)cc2)N1c1ccc(/N=N/c2ccccc2)cc1` (stereo not drawn), the “-logMIC” value is on record as 4.128.
As to `CCOC(=O)C1(C(C)=O)C(c2ccc(N(C)C)cc2)N1c1ccc(/N=N/c2cccc(O)c2)cc1` (stereo not drawn), the “-logMIC” value is reported as 4.212.
Turning to `CCOC(=O)C1(C(C)=O)C(c2ccc(N(C)C)cc2)N1c1ccc(/N=N/c2ccc(C(=O)O)cc2)cc1` (stereo not drawn), the “-logMIC” value turned out to be 4.444.
For `CCOC(=O)C1(C(C)=O)C(c2ccc(N(C)C)cc2)N1c1ccc(/N=N/c2cccc(OC)c2)cc1` (stereo not drawn), the “-logMIC” value was 4.54.

These data come from ChEMBL document CHEMBL1152835, “Synthesis and QSAR modeling of 2-acetyl-2-ethoxycarbonyl-1-[4(4'-arylazo)-phenyl]-N,N-dimethylaminophenyl aziridines as potential antibacterial agents” (2009).
